Source: PubChem BioAssay
OX1R antag-1: blocks the human orexin 1 receptor; inhibition, % at 5 µM; O43613; 0.43% of 330,000 active; CHO/OX1R cells, Fluo-8 calcium fluorescence, orexin A;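 active = inhibition above its plate's threshold, mean inhibition of all tested compounds on the plate plus 3 SD, cut at about 37% in these data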;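 also: 0% = orexin A challenge wells and 100% = SB-334867-A antagonist wells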
Target sequence (O43613 whole entry, looked up): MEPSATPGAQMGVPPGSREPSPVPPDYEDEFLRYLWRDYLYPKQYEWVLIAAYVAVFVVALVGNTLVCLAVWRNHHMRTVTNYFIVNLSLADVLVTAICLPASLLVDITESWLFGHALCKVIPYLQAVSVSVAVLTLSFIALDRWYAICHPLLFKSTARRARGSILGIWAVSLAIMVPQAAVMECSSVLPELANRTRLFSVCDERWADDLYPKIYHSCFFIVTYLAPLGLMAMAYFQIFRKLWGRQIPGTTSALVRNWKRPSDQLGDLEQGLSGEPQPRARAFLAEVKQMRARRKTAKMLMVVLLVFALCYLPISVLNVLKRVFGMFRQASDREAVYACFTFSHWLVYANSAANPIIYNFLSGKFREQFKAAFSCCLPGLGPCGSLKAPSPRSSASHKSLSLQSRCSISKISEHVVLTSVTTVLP
TAAR1 antagonist: antagonists of human TAAR1 | Q96RJ0 | CHO RD-HGA16 TAAR1, Fluo-8 calcium fluorescence, antagonist | inhibition, % at 3 µM | 1.5% of 360,000 active;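 active = inhibition above a per-plate cutoff, the mean inhibition of test compounds on that plate plus 3 SD, cut at about 49% in these data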;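 also: 0% = DMSO plus EC80 beta-PEA response and 100% = DMSO alone without agonist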
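Material: RD-HGA16 CHO cells with stable hTAAR1 and Gα16; Dosing: single nominal final test compound concentration of 3 µM; Schedule: seeding 17-24 h prior, 75-min 37 °C, 30-min RT dye loading; Detection: kinetic Fluo-8 calcium fluorescence measurement; Measure: % inhibition from peak post-agonist over basal fluorescence ratio; Benchmarks: vehicle and agonist controls.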
CHO parental Ca: signal in parental CHO cells, OX1R antagonist counter-screen. parental CHO-K1, ATP-induced calcium, Fluo-8 fluorescence. inhibition, % at 5.6 µM. 0.63% of 330,000 active. AID 463079;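 active = inhibition above that plate's mean sample inhibition plus 3 SD, cut at about 26% in these data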;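 also: 0% = ATP-challenged DMSO wells and 100% = DMSO wells without ATP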
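Assay system – parental CHO cells · Reagent – ATP stimulus · Detection – intracellular calcium via Fluo-8 no-wash fluorescent dye · Evaluation – percent inhibition of ATP-evoked calcium rise, normalized to controls · Controls – ATP wells versus no-ATP DMSO wells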
OX1R antag-2: blocks the human orexin 1 receptor. O43613. OX1R-expressing cells, FRET antagonist read-out. inhibition, % at 6.6 µM. 1.8% of 330,000 active. AID 485270; in the data active = inhibition mostly above about 38%, no sharp cut-off; inactive = mostly below about 40%;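 also: 0% = agonist challenge alone and 100% = reference antagonist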
TAAR1 agonist: agonists of human TAAR1; Q96RJ0; CHO RD-HGA16 TAAR1, Fluo-8 calcium fluorescence; vehicle wells 0%, saturating PEA agonist 100%; activation, % at 3 µM; 0.99% of 360,000 active; AID 624467;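 active = activation above the mean activation of all test compounds in the run plus 3 SD, cut at about 38% in these data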
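Test system: RD-HGA16 (CHO) cells co-expressing Gα16 and hTAAR1 / Benchmarks: DMSO vehicle as 0%, PEA at EC100 as 100% / Repeats: no replicates (n 1) / Measure: % activation from peak over basal fluorescence ratio, DMSO-to-PEA scaled / Timing: 17-24 h plating, Fluo-8 75 min 37 °C, 30 min RT / Technique: kinetic Fluo-8 calcium fluorescence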
GPR7 antagonist: antagonists of human GPR7 (neuropeptides B/W receptor 1). GPR7-expressing cells, fluorescence antagonist assay. inhibition, % at 4.4 µM. 1.1% of 290,000 active. AID 1861; in the data active = inhibition above about 16%, passing the limit was not always enough;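 also: cells stimulated with the agonist NPW; 0% = agonist with vehicle and 100% = vehicle without agonist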
GPR7 antag conf: confirmation of human GPR7 antagonists; shares compounds with GPR7 antagonist; GPR7-expressing cells, calcium fluorescence antagonist mode; inhibition, % at 4.4 µM; 52% of 2,400 active; AID 1952; in the data active = inhibition above about 24%;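 also: stimulated with the GPR7 agonist NPW; 0% = agonist plus vehicle and 100% = vehicle alone without agonist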
MCHR1 antagonist: antagonizes human MCHR1, a GPR7 antagonist counter-screen | shares compounds with GPR7 antagonist | MCHR1-expressing cells, fluorescence antagonist assay | inhibition, % at 4.4 µM | 62% of 2,400 active | AID 2148; in the data active = inhibition above about 22%;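 also: 0% = vehicle with agonist and 100% = vehicle without agonist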
* hit, by the source's call; . = no result shown. Sampled rows, rich in hits. Any-hit rate of the full collection: about 4.5%.

SMILES	OX1R antag-1	TAAR1 antagonist	CHO parental Ca	OX1R antag-2	TAAR1 agonist	GPR7 antagonist	GPR7 antag conf	MCHR1 antagonist
CCc1ccc(/C=C2/C(=O)N(C)C(=S)N2CC(=O)OC)s1	-23	9	-14	9	0	27*	2	13
CC(=O)C1=CCC(c2ccc(Cl)cc2)N(S(=O)(=O)c2ccccc2C)C1 (configuration not stated)	.	1	.	.	3	.	.	.
CC(C)N(Cc1ccccc1)S(=O)(=O)c1n[nH]c(C(C)(C)C)n1	.	-20	.	.	0	.	.	.
O=C(Cc1cccs1)Nc1nnc(Cc2ccccc2)s1	-28	11	-12	11	19	-2	.	.
O=C(NCc1ccccc1)[C@H]1CCCN1C(=O)[C@H]1CCCN1C(=O)c1ccc(F)cc1F	.	-13	.	.	1	.	.	.
CCOCCCNC(=S)N1C2CCC1CC(NC(=O)Nc1ccc(C(=O)OCC)cc1)C2 (configuration not stated)	-7	-38	-13	28	3	26*	-7	2
Cc1cc(C)c(S(=O)(=O)NCc2cccnc2)c(C)c1	-5	6	1	-8	3	3	.	.
O=C(CCc1nnc2ccc(N3CCCC3)nn12)Nc1ccc(F)c(F)c1	-11	-13	-7	9	5	0	.	.
O=C(NCCc1c[nH]c2ccccc12)c1ccc2[nH]c(=O)c(=O)[nH]c2c1	-18	-7	1	-7	0	40*	-23	12
O=C1c2ccccc2C(c2nnnn2Cc2ccccc2)N1Cc1cccnc1 (configuration not stated)	.	-12	.	.	1	.	.	.
O=C(O)CCn1c2ccccc2c2nc3ccccc3nc21	-8	5	-4	49*	7	28*	10	2
COC(=O)c1cc(NC(=O)Nc2cccc(Cl)c2)ccc1Cl	46*	60*	14	50*	10	33*	52*	77*
COc1cc(Cl)ccc1OC1(C)CCN(Cc2ccc(-c3ccccn3)cc2)C1 (configuration not stated)	.	1	.	.	5	.	.	.
COc1cccc(/C=C2\CC(C)Cc3c2nc2ccccc2c3C(=O)O)c1OC (configuration not stated)	-20	-9	-6	75*	0	-2	.	.
COc1ccc(C(=O)C(=O)N2CCC(c3ccccc3)CC2)cn1	.	-1	.	.	-1	.	.	.
CCOc1ccccc1C(=O)NCC(=O)NNC(=O)c1csc(N2CCOCC2)n1	.	1	.	.	1	.	.	.
CC(=O)Nc1ccc(C(=O)OCCC(C)C)cc1	-7	6	-10	10	13	25*	11	-2
CC1(CCc2ccc3c(c2)OCO3)NCCc2c1[nH]c1ccccc21 (configuration not stated)	-4	10	13	6	49*	60*	39*	45*
CCSc1nsc(NC(=O)Nc2cccc(F)c2)n1	104*	17	101*	84*	14	36*	46*	60*
CCn1c(-c2ccc(N(C)C)cc2)nc2ccccc21	-30	3	-8	7	11	37*	17	26*
CCC(=O)N(Cc1cc2cc(OC)ccc2[nH]c1=O)c1ccccc1OC	.	-4	.	.	2	.	.	.
c1coc(-c2nc3c4ccccc4ccn3c2Cc2ccsc2)c1	.	-12	.	.	0	.	.	.
O=C(NC1CCCCCCC1)C1c2ccccc2C(=O)N1Cc1cccs1 (configuration not stated)	-27	-2	-14	27	0	27*	32*	13
C=CCNc1sc(C(=O)c2ccc(C)cc2)c(N)c1C#N	-2	-17	-29	20	5	-16	.	.
COC(=O)c1ccc(CSc2nnc(Nc3cccc(OC)c3)s2)o1	-11	16	-5	33	12	46*	1	48*
SMILES	OX1R antag-1	TAAR1 antagonist	CHO parental Ca	OX1R antag-2	TAAR1 agonist	GPR7 antagonist	GPR7 antag conf	MCHR1 antagonist
COC(=O)c1ccc(NC(=O)COC(=O)CCC2CCCC2)cc1	-10	1	-24	7	-2	.	.	.
CCc1nn2c(N)c(/C=C3\C=Nc4ccccc43)c(=O)nc2s1	-12	7	-23	13	2	0	.	.
CCN(CC)CCSc1nc2ccccc2c(=S)n1-c1ccccc1	-15	-10	-18	8	19	40*	40*	39*
c1ccc(C[C@H]2CN=C(Nc3ccccc3)N2CCCC2CCCC2)cc1	-25	.	-13	8	.	46*	51*	34*
CCC(C)c1ccc(N(C(=O)c2ccco2)C(C(=O)NC2CCCC2)c2cccnc2)cc1 (configuration not stated)	-44	-8	-29	19	10	51*	22	14
COc1ccc(C(CCNCc2ccc(N(C)C)cc2)C(C)C)cc1 (configuration not stated)	-4	1	-9	8	10	24*	22	50*
NC(N)=NS(=O)(=O)c1ccc(NC(=S)NC(=O)Cc2ccc(Cl)cc2)cc1	17	2	3	14	1	.	.	5
CCCc1cc(=O)oc2cc(OCC(=O)N3CCC(C(N)=O)CC3)ccc12	-4	-22	-9	11	2	23*	11	0
CCOCCCn1c(=N)c(C(=O)NCc2ccc3c(c2)OCO3)cc2c(=O)n3ccccc3nc21	.	23	.	.	0	22*	29*	19
CCOc1ccc(-c2noc(-c3csc([C@@H]4O[C@H](CO)[C@H](O)[C@H](O)[C@H]4O)n3)n2)cc1	.	-24	.	.	8	.	.	.
Cc1ccc(CNS(=O)(=O)c2ccc(C)s2)cc1	0	16	3	25	-2	28*	12	4
O=C(CSc1cccc(C(F)(F)F)c1)N1CCN(S(=O)(=O)c2ccccc2)CC1	-7	6	-6	13	15	34*	3	6
CCOc1ccc(NS(=O)(=O)c2ccc(C(=O)NCC3(N4CCCCC4)CCCCC3)cc2)cc1	20	14	7	2	19	58*	21	34*
COc1ccc(C(CCNCc2ccc(OC(C)C)cc2)C(C)C)cc1 (configuration not stated)	-14	11	27*	9	23	27*	51*	70*
CN1C(C(=O)N2CCc3ccccc3C2)=CC(c2ccc(F)cc2)=NS1(=O)=O	-17	9	-15	16	42*	30*	20	25*
COC(=O)c1ccc(CSc2ccccc2NC(=S)Nc2cccc(SC)c2)o1	.	21	.	.	4	.	.	.
Cc1ccc(S(=O)(=O)Oc2ccc(/C=C3\C(=N)N4N=C(S(C)(=O)=O)SC4=NC3=O)cc2)cc1	2	5	24	23	-2	30*	14	8
COC(=O)C1=C(C)N(Cc2cccc(C(F)(F)F)c2)C(=NCc2ccc(C(F)(F)F)cc2)NC1c1ccccc1 (configuration not stated)	.	19	.	.	10	.	.	.
N=c1c(C(=O)NCCc2ccccc2)cc2c(=O)n3ccccc3nc2n1Cc1ccco1	-34	-12	-30	23	-2	28*	52*	49*
